Experimental data published in PMC4589150 (Nature chemical biology, 2015).
Non-standard residues stand in square brackets, D forms with d. Residues, ends and D or L forms follow the SMILES beside them. No end group written: not given here. pS = N[C@@H](COP(=O)(O)O)C(=O)O

How the values were obtained:
[1] = molecular target: fluorescein-phospho-SQEY-OH; assay: fluorescence polarisation
[2] = molecular target: T1, MDC1-BRCT (Homo sapiens, UniProt Q14676); assay type: binding
T1 sequence (Q14676 1883-2089): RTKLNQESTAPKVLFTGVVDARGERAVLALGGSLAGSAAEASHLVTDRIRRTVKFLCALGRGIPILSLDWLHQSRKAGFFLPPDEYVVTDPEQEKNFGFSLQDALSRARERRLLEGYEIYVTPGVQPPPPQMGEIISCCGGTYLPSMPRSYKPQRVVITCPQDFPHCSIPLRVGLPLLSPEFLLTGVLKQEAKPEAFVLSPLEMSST
How it was run: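 E. coli-expressed, glutathione-affinity-purified MDC1-BRCT (200 nM) with biotinylated probe 1 (1 μM) and graded γH2AX competitor peptide (Ac-KKATQApSQEY-OH). Incubation 20 min on ice, then 365 nm UV for 15 min on ice. Cross-linked complexes detected by Western blot with streptavidin-based detection. Mean ± s.d., n=3.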

[3] = molecular target: GST-53BP1 residues 1702-1972 (BRCT domains fragment) (Homo sapiens, UniProt Q12888); assay type: binding
Chain of GST-53BP1 residues 1702-1972 (BRCT domains fragment) (Q12888 1702-1972): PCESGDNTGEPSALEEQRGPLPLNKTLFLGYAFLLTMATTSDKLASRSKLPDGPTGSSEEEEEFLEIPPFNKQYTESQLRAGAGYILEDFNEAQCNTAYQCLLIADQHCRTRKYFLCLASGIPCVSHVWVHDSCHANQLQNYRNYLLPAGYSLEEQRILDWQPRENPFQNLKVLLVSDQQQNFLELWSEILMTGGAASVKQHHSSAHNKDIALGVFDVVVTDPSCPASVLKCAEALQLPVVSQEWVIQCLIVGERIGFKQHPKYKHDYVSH
How it was run: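 GST-53BP1 (residues 1702-1972; E. coli-expressed, glutathione-affinity purified, dialysed), 200 nM, with probe 1 or probe 2 (5 μM), or with probe 1 plus γH2AX peptide (100 μM). Incubation 20 min on ice, then 365 nm UV for 15 min on ice. Cross-linking read by streptavidin Western blot. Two independent experiments.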

[4] = molecular target: histone H4 methylated K20 (Homo sapiens) (UniProt P62805); details: cited from earlier work
[5] = system: MDC1; assay: CLASPI 'selectivity filter' SILAC proteomics in HeLa lysate; assay type: binding; details: probes 5 μM, nocodazole-arrested HeLa lysate, SILAC LC-MS/MS
How it was run: (§1)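 Heavy (13C615N4-Arg 22 mg/L, 13C615N2-Lys 50 mg/L) or light SILAC-labelled HeLa S3 cells, nocodazole-arrested, lysed by cryogenic grinding. Lysates photo-cross-linked with γH2AX probe 1 or H2AX probe 2 (5 μM), combined, streptavidin-captured (0.5% SDS, 90 min RT), washed, dithionite-eluted. SDS-PAGE, in-gel trypsin digestion, LC-MS/MS on LTQ-Orbitrap, SILAC ratio quantitation. Forward and reverse label-swap runs.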

[6] = system: 53BP1; assay: as above; assay type: binding; details: probes 5 μM, nocodazole-arrested HeLa lysate, SILAC LC-MS/MS
How it was run: as §1

[7] = system: POLG; assay: as above; assay type: binding; details: probes 5 μM, nocodazole-arrested HeLa lysate, SILAC LC-MS/MS
How it was run: as §1

[8] = system: SIRT1; assay: as above; assay type: binding; details: probes 5 μM, nocodazole-arrested HeLa lysate, SILAC LC-MS/MS
How it was run: as §1

[9] = system: MCM2; assay: as above; assay type: binding; details: probes 5 μM, nocodazole-arrested HeLa lysate, SILAC LC-MS/MS
How it was run: as §1

[10] = molecular target: 53BP1-BRCT (Homo sapiens, UniProt Q12888); assay: Fluorescence anisotropy competition binding against fluorescein-pSQEY-OH
Chain of 53BP1-BRCT (Q12888 1702-1972): as above
How it was run: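 Untagged 53BP1 tandem BRCT (6 μM; GST removed by PreScission, anion-exchange purified) with fluorescein-phospho-SQEY peptide (50 nM) and graded unlabelled competitor peptide. Buffer: 50 mM HEPES pH 7.5, 150 mM NaCl, 1 mM DTT. Anisotropy read after equilibration. IC50 from four-parameter sigmoidal fit. Ki from IC50 using bound/total ligand, receptor and direct-binding Kd.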

[11] = molecular target: T2, fluorescein-SQEY-OH; assay: fluorescence polarisation
T2 sequence (peptide, fluorescein on the N-terminus; free C-terminal carboxylate): SQEY

[12] = molecular target: 53BP1-BRCT (53BP1 tandem BRCT domains, residues 1702-1972), untagged (human) (UniProt Q12888); assay: fluorescence polarisation
Chain of 53BP1-BRCT (53BP1 tandem BRCT domains, residues 1702-1972), untagged (human) (Q12888 1702-1972): as above

53BP1-BRCT R1811Q (from UniProt Q12888 1702-1972) (domain or fragment)
Kd [1]: 35 µM

CC(=O)N[C@@H](CCCCN)C(=O)N[C@@H](CCCCN)C(=O)N[C@@H](C)C(=O)N[C@H](C(=O)N[C@@H](CCC(N)=O)C(=O)N[C@@H](C)C(=O)N[C@@H](COP(=O)(O)O)C(=O)N[C@@H](CCC(N)=O)C(=O)N[C@@H](CCC(=O)O)C(=O)N[C@@H](Cc1ccc(O)cc1)C(=O)O)[C@@H](C)O [γH2AX peptide, Ac-KKATQApSQEY-OH, reference compound] (Ac-KKATQA[pS]QEY-OH)
IC50 [2]: 4.4 ± 1.6 µM
Kd [3]: < 100 µM

53BP1 tandem Tudor (from UniProt Q12888)
Kd [4]: 20 µM

CC(=O)N[C@@H](Cc1cn(CCc2ccc(O)c(N=Nc3ccc(C(=O)NCCOCCOCCOCCOCCNC(=O)CCCC[C@@H]4SC[C@@H]5NC(=O)N[C@@H]54)cc3)c2)nn1)C(=O)N[C@@H](CCCCN)C(=O)N[C@@H](CCCCN)C(=O)N[C@@H](C)C(=O)N[C@@H](Cc1ccc(C(=O)c2ccccc2)cc1)C(=O)N[C@@H](CCC(N)=O)C(=O)N[C@@H](C)C(=O)N[C@@H](COP(=O)(O)O)C(=O)N[C@@H](CCC(N)=O)C(=O)N[C@@H](CCC(=O)O)C(=O)N[C@@H](Cc1ccc(O)cc1)C(=O)O [probe 1]
photo-cross-linking to BRCT domains fragment (in words) ([3]; probe 5 μM, streptavidin Western blot, representative of 2 experiments): robust cross-linking
enrichment ratio of MDC1, probe 1 relative to probe 2 [5]: 3.9
enrichment ratio of 53BP1, probe 1 relative to probe 2 [6]: 4.9
enrichment ratio of POLG, probe 1 relative to probe 2 [7]: 2.5–3.5
enrichment ratio of SIRT1, probe 1 relative to probe 2 [8]: 2.5–3.5
enrichment ratio of MCM2, probe 1 relative to probe 2 [9]: 2.5–3.5

NC(=O)CC[C@H](NC(=O)[C@@H](N)COP(=O)(O)O)C(=O)N[C@@H](CCC(=O)O)C(=O)N[C@@H](Cc1ccc(O)cc1)C(=O)O [pSQEY-OH] (H-[pS]QEY-OH)
Ki [10]: 7.5 ± 1.1 µM

53BP1-BRCT (53BP1 tandem BRCT domains, residues 1702-1972), untagged (from UniProt Q12888 1702-1972) (domain or fragment)
percent of peptide bound at 50 μM 53BP1-BRCT [11]: 10%
Kd [1]: 2.7 µM

NC(=O)CC[C@H](NC(=O)[C@@H](N)COP(=O)(O)O)C(=O)N[C@@H](CCC(=O)O)C(=O)N[C@@H](Cc1ccc(O)cc1)C(N)=O [pSQEY-NH2] (H-[pS]QEY-NH2)
Ki [10]: 25 ± 0.58 µM

53BP1-BRCT K1814M (from UniProt Q12888 1702-1972) (domain or fragment)
Kd [1]: > 70 µM

B1: unlabeled phospho-SQEY-OH tetrapeptide (peptide)
peptide: [pS]QEY-OH
Ki [12]: 7.5 µM

B2: phospho-SPTF-OH (peptide)
peptide: [pS]PTF-OH
Ki [12]: 46 µM

B3: phospho-SQEY-NH2 (peptide)
peptide: [pS]QEY-NH2
Ki [12]: 25 µM
